Rows were chosen to be rich in hits. Some 4.5% of all compounds tested hit in one or more screens of this group.
NF-kB neuron act: activators of NF-kB expression in neurons, primary screen, cell-based, HTS | human neuronal cells, NF-kB reporter expression; stronger effect = higher value | fold change at 12.5 µM | 190,000 tested, 1.6% active | AID 1239, 2008; in the data active = fold change above about 3.3
Mdm2 ligase inh: MDM2-luciferase reporter signal enhancers, primary screen, MDM2 E3 ligase inhibitor project, cell-based, luminescence, 1536-well | cell-based MDM2 ubiquitination luciferase reporter, 2 h; 0 = plate control, 100 = twice control, blank-subtracted | 210,000 tested, 0.11% active | E3 ubiquitin-protein ligase Mdm2 (Homo sapiens), Q00987 | signal enhancement, % at 5 µM;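 active = signal enhancement of 30% or more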;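 note: luminescence tracks abundance of the self-degrading MDM2-luciferase fusion protein; higher signal means inhibition of MDM2 E3 ligase activity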
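Assay system: stable mammalian line carrying autodegrading MDM2–luciferase fusion reporter; amount: 2000 cells seeded into each well; buffer or medium: DMEM; benchmarks: plate control and blank wells; signal: luciferase luminescence; timing: 2 h compound exposure at 37 °C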
STAT1 act: STAT1 signaling activators, primary screen, cell-based, HTS, luciferase reporter; 200,000 tested, 2.6% active; activation (% of control), % at 5.5 µM; NIH 3T3 STAT1-luciferase reporter, IFN-gamma, luminescence; 100% = IFN-gamma alone, no compound;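 active = activation above the screen-wide mean activation plus 3 SD, cut at about 130% in these data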
PERK inh: block of dimerizer-induced PERK translation repression, primary screen, PERK inhibitor project, CHO PERK-DD cells, SEAP luminescence, HTS. inhibition, % at 5.6 µM. 220,000 tested, 0.17% active. CHO PERK-DD fusion, SEAP luminescence translation reporter;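 active = inhibition above the mean inhibition of all tested compounds plus 3 SD, set separately per screening campaign, cut at about 2.9% in these data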;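 note: PERK kinase domain activated by AP20187 dimerizer at 100 nM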
APP 5'UTR act: activators of APP 5'UTR luciferase reporter, primary screen, SH-SY5Y cells; SH-SY5Y APP 5'UTR luciferase reporter, luminescence; zero percent = DMSO vehicle wells; 190,000 tested, 1% active; activation, % at 2 µM;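 active = activation above a set limit, based on mean plus 3 SD of controls, cut at about 140% in these data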
AHR act: AHR activators, primary screen, cell-based, luminescence, luciferase reporter, human. Aryl hydrocarbon receptor (Homo sapiens), P35869. AHR-responsive luciferase reporter cells. activation, % at 5 µM. 320,000 tested, 2.5% active; in the data active = activation above about 47%
Target sequence (P35869 whole entry, looked up): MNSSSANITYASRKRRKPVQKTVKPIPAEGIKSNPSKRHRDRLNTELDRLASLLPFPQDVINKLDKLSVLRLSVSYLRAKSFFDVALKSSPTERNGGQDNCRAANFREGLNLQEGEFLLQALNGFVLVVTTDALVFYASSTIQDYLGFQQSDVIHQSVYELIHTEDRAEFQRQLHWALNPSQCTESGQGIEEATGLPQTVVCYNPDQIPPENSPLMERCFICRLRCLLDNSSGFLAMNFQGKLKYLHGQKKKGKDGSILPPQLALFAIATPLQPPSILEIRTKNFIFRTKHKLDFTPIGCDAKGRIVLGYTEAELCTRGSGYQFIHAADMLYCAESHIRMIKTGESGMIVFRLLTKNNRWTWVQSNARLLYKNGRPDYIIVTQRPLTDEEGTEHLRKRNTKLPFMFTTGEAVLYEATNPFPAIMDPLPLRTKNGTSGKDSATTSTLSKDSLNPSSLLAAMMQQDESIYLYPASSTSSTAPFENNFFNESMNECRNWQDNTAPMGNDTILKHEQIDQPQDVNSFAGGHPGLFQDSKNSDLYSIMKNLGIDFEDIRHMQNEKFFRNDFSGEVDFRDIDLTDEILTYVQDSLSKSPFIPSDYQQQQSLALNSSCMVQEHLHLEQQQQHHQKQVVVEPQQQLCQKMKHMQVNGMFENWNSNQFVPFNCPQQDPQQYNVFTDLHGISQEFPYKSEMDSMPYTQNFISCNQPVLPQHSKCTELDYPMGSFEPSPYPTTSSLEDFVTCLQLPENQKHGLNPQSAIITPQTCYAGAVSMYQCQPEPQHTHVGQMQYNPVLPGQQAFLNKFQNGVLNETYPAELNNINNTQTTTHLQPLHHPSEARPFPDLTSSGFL
A number is an active result; i = inactive; nt = not tested or not shown.

SMILES	NF-kB neuron act	Mdm2 ligase inh	STAT1 act	PERK inh	APP 5'UTR act	AHR act
Fc1ccc(-c2nc3ccccc3[nH]2)cc1	i	i	i	i	i	i
O=C(Cc1cccs1)NCc1ccncc1	i	i	i	3.0	i	i
CN(Cc1ccccc1)C(=O)[C@@H]1CCCN1S(=O)(=O)c1ccc(Cl)cc1	nt	nt	nt	nt	nt	i
O=C(CSc1nc2ccccc2[nH]1)c1ccco1	i	i	i	i	i	i
Cc1cc(C(=O)Nc2nc(C)c(C(=O)N(C)C)s2)ccc1[N+](=O)[O-]	i	i	150.2	i	i	i
Cn1ncc(Cl)c1C(=O)Nc1ccc(CN2CCCCC2)cc1	nt	nt	nt	nt	nt	76
CC(Sc1ncnc2c1cnn2-c1ccccc1)C(=O)NCC1CCCO1 (stereo unspecified)	nt	nt	nt	nt	nt	i
CCC1ON(c2ccccc2)C2c3nc4ccccc4n3CC12 (stereo unspecified)	nt	i	nt	nt	nt	i
CC(C)CC(=O)c1c[nH]c(C(=O)NCCCn2ccnc2)c1	i	i	i	i	nt	i
Cc1ccccc1N1C(=O)CN(Cc2sccc2C)C1=S	i	i	i	i	i	i
CSCCC(NC(=O)OC(C)(C)C)C(=O)Oc1ccc2c(=O)c(-c3ccc4c(c3)OCCO4)coc2c1 (stereo unspecified)	i	i	129	i	173	i
O=c1oc2ccccc2cc1-c1csc(NN=C2CCCCC2)n1	i	i	i	i	i	i
CCOc1ccc(NC(=O)CSc2nc3ccccc3nc2N2CCCC2)cc1	nt	nt	nt	nt	nt	i
O=C1OC(c2ccc(Br)cc2)=N/C1=C\N1CCCCC1	i	i	138	i	i	63
Cc1nn(-c2nc3ccccc3s2)c(C)c1Oc1ccccc1O	i	i	i	i	184	i
Cc1csc2ncc(C(=O)NCc3ccc4c(c3)OCO4)c(=O)n12	nt	nt	nt	nt	nt	78
Cc1cc(/C=C(\C#N)C(=O)Nc2ccccc2)c(C)n1-c1cccnc1	i	i	133	i	i	i
Cc1csc(SCC(=O)NC(=O)C2CCCCC2)n1	i	i	i	i	139.0	i
CC(C)Cc1nnc(NC(=O)C2CCCC2)s1	nt	nt	nt	nt	nt	i
C=CCN1C=C/C(=C\C=C(C#N)C#N)c2ccccc21	i	i	i	i	i	53
c1ccc(-c2csc(Nc3ccc4c(c3)OCCO4)n2)cc1	4.82	i	138.6	i	186.6	60.9
O=C(NNC(=O)c1ccccc1O)c1cc2ccccc2o1	nt	nt	nt	nt	nt	68
Cc1ccn2cc(-c3cccc(NC(=O)C(C)C)c3)nc2c1	i	i	132	i	i	i
COc1ccc(CCC(=O)NC(C)c2ccccc2)cc1OC (stereo unspecified)	nt	nt	nt	nt	nt	i
Cc1cc(S(=O)(=O)N2CCOCC2)ccc1F	4.4	i	i	i	i	i
SMILES	NF-kB neuron act	Mdm2 ligase inh	STAT1 act	PERK inh	APP 5'UTR act	AHR act
Cc1nn(C(C)C(=O)N2CCc3ccccc32)c(C)c1[N+](=O)[O-] (stereo unspecified)	i	i	i	i	i	63.0
O=C(Cc1ccccc1)Nc1ccc2c(c1)CCC2	i	i	132.9	i	i	i
Nc1nc(SCC(=O)Nc2ccc3c(c2)OCO3)n[nH]1	i	i	i	i	i	i
Cc1cccc(NC(=S)NCc2ccc3c(c2)OCO3)c1	i	i	i	i	i	i
O=C(NC(=S)Nc1ccc2c(c1)OCCO2)c1ccccc1	4.7	i	i	i	179	i
O=C(NCC1CCCO1)C(=O)N/N=C/c1ccc(OCc2ccccc2Cl)cc1 (stereo unspecified)	nt	nt	nt	nt	nt	i
CCOCc1nnc(NC(=O)c2cccs2)s1	i	i	i	i	i	i
O=C(NCCCc1ccccc1)c1ccccc1	i	i	129.1	i	i	i
CC1CCC/C(=C(\C#N)c2nc(-c3cc4ccccc4oc3=O)cs2)C1 (stereo unspecified)	i	i	i	i	148	i
CC(=O)Nc1ccc(NC(=O)C2CCN(C(=O)NC3CCCCC3)CC2)cc1	nt	nt	nt	nt	nt	i
Cc1ccccc1NC(=O)CSc1n[nH]c(-c2ccccn2)n1	nt	nt	nt	nt	nt	i
Cc1cccc(NC(=O)c2cc(-c3ccc(C)s3)nc3ccccc23)n1	i	i	i	i	i	56.2
CC1(C)Cc2c(cnn2-c2ccccc2)C(NC(=O)CCCN2CCCCC2=O)C1 (stereo unspecified)	nt	nt	nt	nt	nt	i
S=C(NCCc1ccccc1)Nc1cnc2ccccc2c1	i	i	i	i	i	i
Cc1ccc(OCC(=O)Nc2cccc(S(=O)(=O)N3CCCCCC3)c2)cc1C	nt	nt	nt	nt	nt	i
O=C(CSc1cc(Cl)ccc1Cl)NC1CCCC1	nt	nt	nt	nt	nt	i
Oc1ccc(-c2cnc(-c3ccc(O)cc3)nc2)cc1	nt	nt	nt	nt	nt	i
CCOc1cc(S(=O)(=O)N2CCOCC2)ccc1F	i	i	i	i	i	i
CCn1cc(S(=O)(=O)c2ccc(Cl)cc2)c(=O)c2cc(OC)ccc21	nt	nt	nt	nt	nt	i
CC(NC(=O)COC(=O)c1cc(NS(=O)(=O)c2ccc(Cl)c([N+](=O)[O-])c2)ccc1O)C1CC2CCC1C2 (stereo unspecified)	i	i	i	i	i	i
CCOc1ccc(C(=O)Nc2cccc(C(=O)O)c2C)cc1Cl	3.5	i	i	i	i	i
CN1CCN(C(=S)c2ccc(-c3cccc(Cl)c3Cl)o2)CC1	i	i	144	i	i	i
COc1cc2c(cc1NCc1ccccn1)oc1ccccc12	i	i	i	i	i	62.7
O=C(CSc1nnc(NC(=O)C2CC2)s1)NCc1ccccc1	nt	nt	nt	nt	nt	i
Cc1ccc(S(=O)(=O)N(CC(=O)NCCSCc2ccco2)c2ccc(F)cc2)cc1	i	i	i	3.2	i	i
SMILES	NF-kB neuron act	Mdm2 ligase inh	STAT1 act	PERK inh	APP 5'UTR act	AHR act
CCOc1ccc(S(=O)(=O)NCCC(=O)NC2CCC(C)CC2)cc1 (stereo unspecified)	nt	nt	nt	nt	nt	i
CNc1nc2ccccc2n(C)c1=O	i	i	i	i	i	i
COc1ccccc1NC(=O)c1oc2ccccc2c1NC(=O)C1CC1	nt	nt	nt	nt	nt	63.5
Clc1ccc2[nH]c3c(c2c1)CCc1cn[nH]c1-3	i	i	i	i	i	96.0
Cn1c(=S)[nH]c2cccnc21	i	i	i	i	i	i
c1ccc(CSc2nnc3ccc(-c4ccco4)nn23)nc1	i	i	i	i	i	i
COc1cc(/C=C/C(=O)OCC(=O)Nc2oc(C)c3c(C)n[nH]c(=O)c23)ccc1OC(F)F	nt	nt	nt	nt	nt	i
COc1cc(C(c2c(C(=O)O)[nH]c3ccccc23)c2c(C(=O)O)[nH]c3ccccc23)ccc1OCc1ccccc1	nt	nt	nt	nt	nt	i
Cc1cccc(C)c1NC(=O)NN=C1CCCCC1	nt	i	nt	i	nt	i
O=C(Nc1ccccc1)c1ccc2snnc2c1	i	i	i	i	i	63
N#CCc1nn(-c2ccc(Cl)cc2)c(N)c1C#N	i	i	i	i	i	63.5
COc1ccccc1CNC(=O)COC(=O)CCN=C1NS(=O)(=O)c2ccccc21	nt	nt	nt	nt	nt	i
